Measurements taken from ChEMBL document CHEMBL3808357, “Discovery of N-(3-((1-Isonicotinoylpiperidin-4-yl)oxy)-4-methylphenyl)-3-(trifluoromethyl)benzamide (CHMFL-KIT-110) as a Selective, Potent, and Orally Available Type II c-KIT Kinase Inhibitor for Gastrointestinal Stromal Tumors (GISTs)” (J Med Chem, 2016).
Activity calls are given as the source filed them. No cut-off for these calls is given here.

Key:
[1] = biological target: Mast/stem cell growth factor receptor Kit (Homo sapiens) (UniProt P10721); experiment: Inhibition of cKIT in human GISTT1 cells assessed as suppression of AKT phosphorylation at S473 up to 10 uM after 2 hrs by Western blot analysis; format: cell-based
Chain of Mast/stem cell growth factor receptor Kit (Homo sapiens) (P10721 whole entry, the tested form may be a part): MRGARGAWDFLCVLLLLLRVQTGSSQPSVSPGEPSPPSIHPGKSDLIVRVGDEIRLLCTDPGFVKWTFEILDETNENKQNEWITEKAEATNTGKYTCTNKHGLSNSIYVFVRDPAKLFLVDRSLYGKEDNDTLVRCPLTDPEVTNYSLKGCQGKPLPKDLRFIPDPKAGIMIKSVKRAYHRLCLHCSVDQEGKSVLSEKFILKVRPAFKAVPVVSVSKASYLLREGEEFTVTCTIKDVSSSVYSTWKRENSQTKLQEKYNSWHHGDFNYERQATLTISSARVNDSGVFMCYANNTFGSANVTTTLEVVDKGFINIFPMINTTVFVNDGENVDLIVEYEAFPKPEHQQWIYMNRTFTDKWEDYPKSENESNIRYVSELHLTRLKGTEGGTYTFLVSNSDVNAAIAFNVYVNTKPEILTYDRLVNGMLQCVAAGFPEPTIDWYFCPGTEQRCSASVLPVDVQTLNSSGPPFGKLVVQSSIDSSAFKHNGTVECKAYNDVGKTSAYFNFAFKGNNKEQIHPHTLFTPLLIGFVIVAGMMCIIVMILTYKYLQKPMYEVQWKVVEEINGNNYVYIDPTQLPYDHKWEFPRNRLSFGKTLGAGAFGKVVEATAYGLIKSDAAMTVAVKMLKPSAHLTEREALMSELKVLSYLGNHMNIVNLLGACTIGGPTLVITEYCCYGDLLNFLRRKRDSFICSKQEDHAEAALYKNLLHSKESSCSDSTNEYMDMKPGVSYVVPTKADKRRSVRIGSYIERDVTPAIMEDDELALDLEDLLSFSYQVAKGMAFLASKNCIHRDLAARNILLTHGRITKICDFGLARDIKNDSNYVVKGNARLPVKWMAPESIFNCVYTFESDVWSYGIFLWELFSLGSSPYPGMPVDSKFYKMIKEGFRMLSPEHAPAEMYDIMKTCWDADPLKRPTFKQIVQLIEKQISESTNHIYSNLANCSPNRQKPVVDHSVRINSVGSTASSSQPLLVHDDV

[2] = biological target: Mast/stem cell growth factor receptor Kit (Homo sapiens) (UniProt P10721); experiment: Inhibition of cKIT in human GIST882 cells assessed as suppression of ERK phosphorylation at T202/Y204 up to 10 uM after 2 hrs by Western blot analysis; format: cell-based
[3] = biological target: Mast/stem cell growth factor receptor Kit (Homo sapiens) (UniProt P10721); experiment: Inhibition of cKIT in human GIST882 cells assessed as suppression of STAT5 phosphorylation at Y694 up to 10 uM after 2 hrs by Western blot analysis; format: cell-based
GISTT1 [4] = experiment: Induction of apoptosis in human GISTT1 cells assessed as caspase 3 cleavage up to 3 uM after 48 hrs by Western blot analysis; format: functional, cell-based
GIST882 = experiment: Induction of apoptosis in human GIST882 cells assessed as PARP cleavage up to 3 uM after 72 hrs by Western blot analysis; format: functional, cell-based
GIST48B = experiment: Induction of apoptosis in human GIST48B cells assessed as caspase 3 cleavage up to 3 uM after 72 hrs by Western blot analysis; format: functional, cell-based
[5] = Cell cycle arrest in human GIST882 cells at 0.3 to 3 uM after 48 hrs by propidium iodide/RNase staining based flow cytometric analysis; format: functional
Method in brief: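 Cells were then fixed in 70% cold ethanol at −20 °C overnight, stained with PI/RNase buffer and analysed by flow cytometry.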

[6] = Half life in Sprague-Dawley rat plasma at 1 mg/kg, iv; format: ADME, organism-based
Method in brief: (§1)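 Male Sprague-Dawley rats, 8 weeks old, fasted overnight, dosed iv or orally. Formulation was 5% DMSO/40% PEG400/55% saline at 1 mg/mL. Blood (~0.2 mL) was drawn from the jugular vein into heparin. Sampling: iv at 1 min to 8 h; oral at 5 min to 24 h. Plasma was separated by centrifugation at 2−8 °C and stored at −80 °C.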

[7] = Half life in Sprague-Dawley rat plasma at 10 mg/kg, po; format: ADME, organism-based; method in brief: as §1
[8] = Apparent volume of distribution in Sprague-Dawley rat plasma at 1 mg/kg, iv; format: ADME, organism-based; details: read-out: Vz; method in brief: as §1
[9] = Apparent clearance in Sprague-Dawley rat plasma at 1 mg/kg, iv; format: ADME, organism-based; details: read-out: CL(app) (converted); method in brief: as §1
GISTT1 [10] = experiment: Induction of apoptosis in human GISTT1 cells xenografted in nu/nu mouse at 25 to 100 mg/kg/day administered through oral gavage after 21 days by tunel assay; format: functional, organism-based
Method in brief: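 Female nu/nu mice, 6 weeks old, received 5 × 10⁶ GIST-T1 cells in PBS/Matrigel (1:1) subcutaneously in the right flank. At 100−200 mm³, six mice per group were dosed daily by oral gavage at 25, 50 or 100 mg/kg/d in 0.5% methylcellulose/0.4% Tween80, or vehicle. Tumor volume was taken as (W²×L)/2, with body weight and tumor measured daily. Tumors were stained for Ki67 (IHC, 1:50 antibody) and by TUNEL.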

[11] = biological target: T1, Platelet-derived growth factor receptor beta (Homo sapiens, UniProt P09619); experiment: Inhibition of PDGFRbeta phosphorylation at Y857 in human GISTT1 cells up to 10 uM after 2 hrs by Western blot analysis; format: cell-based
T1 sequence (P09619 whole entry): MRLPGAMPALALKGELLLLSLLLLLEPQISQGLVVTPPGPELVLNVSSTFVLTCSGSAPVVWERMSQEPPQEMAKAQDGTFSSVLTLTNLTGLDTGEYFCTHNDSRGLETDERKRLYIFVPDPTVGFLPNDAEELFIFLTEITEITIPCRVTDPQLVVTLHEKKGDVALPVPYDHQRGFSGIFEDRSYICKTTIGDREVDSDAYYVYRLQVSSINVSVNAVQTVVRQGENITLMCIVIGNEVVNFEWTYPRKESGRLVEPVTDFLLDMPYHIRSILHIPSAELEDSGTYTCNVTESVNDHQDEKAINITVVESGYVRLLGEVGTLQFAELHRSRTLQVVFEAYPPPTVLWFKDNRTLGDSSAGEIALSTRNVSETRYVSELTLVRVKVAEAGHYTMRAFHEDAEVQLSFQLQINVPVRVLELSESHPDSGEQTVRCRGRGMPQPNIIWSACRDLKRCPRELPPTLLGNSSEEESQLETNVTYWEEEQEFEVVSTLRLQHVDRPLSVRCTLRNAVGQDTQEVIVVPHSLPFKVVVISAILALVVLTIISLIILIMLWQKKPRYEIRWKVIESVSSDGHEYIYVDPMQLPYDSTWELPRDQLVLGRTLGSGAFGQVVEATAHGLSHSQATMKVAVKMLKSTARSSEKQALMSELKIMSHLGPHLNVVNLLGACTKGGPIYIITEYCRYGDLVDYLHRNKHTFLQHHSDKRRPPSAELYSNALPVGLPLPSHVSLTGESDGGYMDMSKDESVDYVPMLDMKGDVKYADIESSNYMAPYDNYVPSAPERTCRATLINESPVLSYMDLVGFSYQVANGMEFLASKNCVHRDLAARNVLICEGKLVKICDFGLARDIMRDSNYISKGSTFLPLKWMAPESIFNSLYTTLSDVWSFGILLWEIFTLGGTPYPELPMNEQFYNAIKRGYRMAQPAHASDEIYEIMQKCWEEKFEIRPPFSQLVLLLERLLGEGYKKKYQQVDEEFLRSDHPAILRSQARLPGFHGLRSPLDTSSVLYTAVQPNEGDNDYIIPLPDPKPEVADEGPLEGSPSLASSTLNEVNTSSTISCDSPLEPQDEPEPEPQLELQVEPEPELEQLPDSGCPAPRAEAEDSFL
Method in brief: (§2)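 Cells were washed in cold PBS, lysed in RIPA and immunoblotted for phospho and total proteins, including pPDGFRα Y849/PDGFRβ Y857 and β-actin.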

[12] = biological target: T1, Platelet-derived growth factor receptor beta; experiment: Inhibition of PDGFRbeta phosphorylation at Y857 in human GIST882 cells up to 10 uM after 2 hrs by Western blot analysis; format: cell-based; method in brief: as §2
[13] = biological target: T1, Platelet-derived growth factor receptor beta; experiment: Inhibition of PDGFRbeta phosphorylation at Y857 in human GIST48B cells up to 10 uM after 2 hrs by Western blot analysis; format: cell-based; method in brief: as §2
[14] = biological target: Macrophage colony-stimulating factor 1 receptor (Homo sapiens, UniProt P07333); experiment: Inhibition of human wild type partial length CSF1R expressed in bacterial expression system assessed as residual activity at 1 uM by KinomeScan method
Chain of Macrophage colony-stimulating factor 1 receptor (P07333 whole entry): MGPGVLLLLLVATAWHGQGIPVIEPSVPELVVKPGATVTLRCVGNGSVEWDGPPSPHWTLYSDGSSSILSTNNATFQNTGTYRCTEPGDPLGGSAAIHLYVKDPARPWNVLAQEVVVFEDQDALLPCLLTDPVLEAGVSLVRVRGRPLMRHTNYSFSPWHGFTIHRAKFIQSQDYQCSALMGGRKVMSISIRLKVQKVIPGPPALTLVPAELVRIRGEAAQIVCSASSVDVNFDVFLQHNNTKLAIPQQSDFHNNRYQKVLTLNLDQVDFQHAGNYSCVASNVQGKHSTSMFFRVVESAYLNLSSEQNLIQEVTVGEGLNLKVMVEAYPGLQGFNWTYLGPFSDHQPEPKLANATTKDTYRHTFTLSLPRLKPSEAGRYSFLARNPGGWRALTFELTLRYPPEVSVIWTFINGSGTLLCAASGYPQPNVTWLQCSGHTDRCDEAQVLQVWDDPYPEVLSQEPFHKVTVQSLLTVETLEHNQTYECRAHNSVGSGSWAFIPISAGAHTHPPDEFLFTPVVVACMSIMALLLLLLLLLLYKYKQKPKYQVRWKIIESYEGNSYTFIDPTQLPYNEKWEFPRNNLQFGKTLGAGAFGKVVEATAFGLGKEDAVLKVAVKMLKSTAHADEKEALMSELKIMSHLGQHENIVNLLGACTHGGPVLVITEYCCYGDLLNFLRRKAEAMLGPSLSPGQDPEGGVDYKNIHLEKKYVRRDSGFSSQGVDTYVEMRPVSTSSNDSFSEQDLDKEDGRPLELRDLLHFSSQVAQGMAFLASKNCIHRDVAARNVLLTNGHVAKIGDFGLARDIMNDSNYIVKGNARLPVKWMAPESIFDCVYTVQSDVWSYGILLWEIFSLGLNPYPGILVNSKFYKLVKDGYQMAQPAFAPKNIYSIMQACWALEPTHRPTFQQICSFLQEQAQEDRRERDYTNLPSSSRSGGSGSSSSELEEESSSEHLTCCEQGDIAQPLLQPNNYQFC
Method in brief: (§3)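 KinomeScan competitive binding panel of 468 kinases and mutants, compound tested at 1 μM; read-out is percent activity remaining (binding relative to control).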

[15] = biological target: Mast/stem cell growth factor receptor Kit (Homo sapiens) (UniProt P10721); experiment: Inhibition of human wild type partial length cKIT expressed in bacterial expression system assessed as residual activity at 1 uM by KinomeScan method; method in brief: as §3
[16] = biological target: T1, Platelet-derived growth factor receptor beta; experiment: Inhibition of human wild type partial length PDGFRbeta expressed in bacterial expression system assessed as residual activity at 1 uM by KinomeScan method; method in brief: as §3
[17] = biological target: Epithelial discoidin domain-containing receptor 1 (Homo sapiens, UniProt Q08345); experiment: Inhibition of GST-tagged human DDR1 expressed in baculovirus after 1 hr by Z-lyte assay
Chain of Epithelial discoidin domain-containing receptor 1 (Q08345 whole entry, the tested form may be a part): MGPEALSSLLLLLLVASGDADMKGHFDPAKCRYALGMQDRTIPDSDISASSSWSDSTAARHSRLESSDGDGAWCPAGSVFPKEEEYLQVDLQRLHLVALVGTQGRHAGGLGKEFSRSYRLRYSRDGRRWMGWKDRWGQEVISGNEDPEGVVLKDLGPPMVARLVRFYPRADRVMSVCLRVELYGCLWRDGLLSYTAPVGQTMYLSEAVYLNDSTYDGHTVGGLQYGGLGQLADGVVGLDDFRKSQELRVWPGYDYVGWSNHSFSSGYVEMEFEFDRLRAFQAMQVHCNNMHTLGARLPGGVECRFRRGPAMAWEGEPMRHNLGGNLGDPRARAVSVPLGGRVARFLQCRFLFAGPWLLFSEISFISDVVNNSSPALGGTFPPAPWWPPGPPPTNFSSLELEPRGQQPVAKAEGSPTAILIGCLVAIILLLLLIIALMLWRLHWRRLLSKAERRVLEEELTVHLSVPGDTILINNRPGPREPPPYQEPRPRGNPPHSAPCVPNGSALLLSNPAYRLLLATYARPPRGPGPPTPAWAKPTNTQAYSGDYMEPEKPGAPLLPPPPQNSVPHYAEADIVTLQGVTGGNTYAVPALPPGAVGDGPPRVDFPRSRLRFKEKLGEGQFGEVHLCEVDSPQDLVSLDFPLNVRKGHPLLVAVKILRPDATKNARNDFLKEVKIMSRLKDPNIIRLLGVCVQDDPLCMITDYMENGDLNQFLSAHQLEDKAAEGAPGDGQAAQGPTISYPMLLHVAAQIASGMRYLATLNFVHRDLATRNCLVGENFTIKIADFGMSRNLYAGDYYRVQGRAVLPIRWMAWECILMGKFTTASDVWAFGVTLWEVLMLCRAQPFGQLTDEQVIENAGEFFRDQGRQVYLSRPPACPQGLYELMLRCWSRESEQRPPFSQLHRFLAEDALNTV

[18] = Antiproliferative activity against mouse BAF3 cells; format: cell-based
[19] = biological target: Mast/stem cell growth factor receptor Kit (Homo sapiens) (UniProt P10721); experiment: Inhibition of Tel-fused cKIT (unknown origin) transfected in mouse BAF3 cells assessed as decrease in cell proliferation after 72 hrs by celltiter-glo/CCK8 assay; format: cell-based
Method in brief: (§4)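 Cells were seeded at 1 to 3 × 10⁴ cells/mL with serial compound concentrations and incubated 72 h at 37 °C, 5% CO₂. Viability was read by CellTiter-Glo luminescence or CCK-8 absorbance (450/655 nm). GI50 values are from triplicate testing. GIST-T1 and CHO were grown in DMEM/10% FBS; GIST-882, GIST-48B and MV4-11 in IMDM/10% FBS; other lines in RPMI 1640/10% FBS.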

[20] = biological target: Mast/stem cell growth factor receptor Kit (Homo sapiens) (UniProt P10721); experiment: Inhibition of Tel-fused cKIT L567P mutant (unknown origin) transfected in mouse BAF3 cells assessed as decrease in cell proliferation after 72 hrs by celltiter-glo/CCK8 assay; format: cell-based
MV4-11 = experiment: Antiproliferative activity against FLT3-ITD dependent human MV4-11 cells assessed as reduction in cell viability after 72 hrs by celltiter-glo/CCK8 assay; format: functional; details: MV4-11, 72 h; method in brief: as §4
[21] = Antiproliferative activity against cKIT dependent human GIST882 cells assessed as reduction in cell viability after 72 hrs by celltiter-glo/CCK8 assay; format: functional; details: GIST882, 72 h; method in brief: as §4
K562 = experiment: Antiproliferative activity against BCR-ABL dependent human K562 cells assessed as reduction in cell viability after 72 hrs by celltiter-glo/CCK8 assay; format: functional; details: K562, 72 h; method in brief: as §4
[22] = Antiproliferative activity against BCR-ABL dependent human KU812 cells assessed as reduction in cell viability after 72 hrs by celltiter-glo/CCK8 assay; format: functional; details: KU812, 72 h; method in brief: as §4
[23] = Antiproliferative activity against human U937 cells assessed as reduction in cell viability after 72 hrs by celltiter-glo/CCK8 assay; format: functional; details: U-937, 72 h; method in brief: as §4
[24] = Antiproliferative activity against human Rec1 cells assessed as reduction in cell viability after 72 hrs by celltiter-glo/CCK8 assay; format: functional; details: Rec1, 72 h; method in brief: as §4
[25] = Antiproliferative activity against CHL cells assessed as reduction in cell viability after 72 hrs by celltiter-glo/CCK8 assay; format: cell-based, Cricetulus griseus; details: chinese hamster; method in brief: as §4
[26] = Antiproliferative activity against CHO cells assessed as reduction in cell viability after 72 hrs by celltiter-glo/CCK8 assay; format: cell-based, Cricetulus griseus; details: chinese hamster; method in brief: as §4
[27] = biological target: Mast/stem cell growth factor receptor Kit (Homo sapiens) (UniProt P10721); experiment: Inhibition in cKIT autophosphorylation at Y703 in human GISTT1 cells up to 10 uM after 2 hrs by Western blot analysis; format: cell-based; method in brief: as §2

Question: Which inhibition [1] does the source give for `Cc1ccc(NC(=O)c2cccc(C(F)(F)F)c2)cc1OC1CCN(C(=O)c2ccncc2)CC1` here?
Answer: The inhibition was “Active”.

Question: And the inhibition [2]?
Answer: Its inhibition is “Active”.

Question: What about the inhibition [3] of the same molecule?
Answer: Its inhibition is “Active”.

Question: What about the Activity (GISTT1 [4]) of the same molecule?
Answer: Its Activity is “Active”.

Question: And the Activity (GIST882)?
Answer: The Activity was “Active”.

Question: What about the Activity (GIST48B) of the same molecule?
Answer: The Activity was “inactive”.

Question: What about the Activity [5] of the same molecule?
Answer: Its Activity is “Active”.

Question: What about the half-life [6] of the same molecule?
Answer: Its half-life is 0.451 h.

Question: And the half-life [7]?
Answer: The half-life was 4.11 h.

Question: What about the Vd [8] of the same molecule?
Answer: Its Vd is 3.22 L/kg.

Question: And the clearance [9]?
Answer: Its clearance is 83.1 mL/min/kg.

Question: What about the Activity (GISTT1 [10]) of the same molecule?
Answer: The Activity was “Active”.

Question: What about the inhibition [11] of the same molecule?
Answer: Its inhibition is “Active”.

Question: And the inhibition [12]?
Answer: The inhibition was “Active”.

Question: What about the inhibition [13] of the same molecule?
Answer: Its inhibition is “Active”.

Question: And the Activity [14]?
Answer: The Activity was 0.6%.

Question: What about the Activity [15] of the same molecule?
Answer: Its Activity is 0.45%.

Question: And the Activity [16]?
Answer: The Activity was 0.2%.

Question: What about the IC50 [17] of the same molecule?
Answer: Its IC50 is 0.126 µM.

Question: And the GI50 [18]?
Answer: The GI50 was greater than 10 µM.

Question: What about the GI50 [19] of the same molecule?
Answer: The GI50 was 0.19 µM.

Question: And the GI50 [20]?
Answer: The GI50 was 0.15 µM.

Question: What about the GI50 (MV4-11) of the same molecule?
Answer: The GI50 was greater than 10 µM.

Question: What about the GI50 [21] of the same molecule?
Answer: Its GI50 is 0.043 µM.

Question: What about the GI50 (K562) of the same molecule?
Answer: The GI50 was greater than 10 µM.

Question: And the GI50 [22]?
Answer: The GI50 was 6.71 µM.

Question: And the GI50 [23]?
Answer: The GI50 was greater than 10 µM.

Question: What about the GI50 [24] of the same molecule?
Answer: Its GI50 is greater than 10 µM.

Question: What about the GI50 at 72 h [25] of the same molecule?
Answer: Its GI50 at 72 h is greater than 10 µM.

Question: And the GI50 at 72 h [26]?
Answer: Its GI50 at 72 h is greater than 10 µM.

Question: And the inhibition [27]?
Answer: The inhibition was “Active”.
